Screening results (PubChem BioAssay)
PP1 inh – PP1-alpha phosphatase inhibitors, primary screen, counter-screen for PP5 inhibitor project, biochemical, fluorescence, OMFP substrate, single point. Serine/threonine-protein phosphatase PP1-alpha catalytic subunit (Homo sapiens), P62136. purified PP1alpha. inhibition, % at 6.7 µM. actives 0.9% (n = 320,000). AID 2235, 2010;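 active = inhibition above the mean inhibition of all tested compounds plus 3 SD, computed separately for each screening campaign, cut at about 15% in these data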
Target sequence (P62136 whole entry, looked up): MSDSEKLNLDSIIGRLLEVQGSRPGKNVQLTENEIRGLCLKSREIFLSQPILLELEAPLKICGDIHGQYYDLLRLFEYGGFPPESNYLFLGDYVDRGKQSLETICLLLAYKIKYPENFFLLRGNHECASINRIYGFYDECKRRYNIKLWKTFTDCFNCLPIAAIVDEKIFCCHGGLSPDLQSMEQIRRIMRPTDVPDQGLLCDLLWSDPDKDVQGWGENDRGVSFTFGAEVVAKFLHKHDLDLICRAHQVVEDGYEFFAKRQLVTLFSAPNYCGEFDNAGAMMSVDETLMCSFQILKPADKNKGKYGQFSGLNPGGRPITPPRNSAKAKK
PP5 primary – PP5 phosphatase inhibitors, primary screen, biochemical, fluorescence | AID 1987, 2009 | Serine/threonine-protein phosphatase 5 (Homo sapiens), P53041 | actives 0.18% (n = 320,000) | purified PP5c, OMFP substrate fluorescence | inhibition, % at 6.7 µM;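 active = inhibition above the campaign's mean inhibition across all tested compounds plus 3 SD, cut at about 9.5% in these data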;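 note: 0% = DMSO only and 100% = 100 µM cantharidin control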
GSTO1 inh – inhibitors of recombinant GSTO1, primary screen, counter-screen for RBBP9 inhibitor project, biochemical, fluorescence polarization; actives 1.1% (n = 300,000); inhibition, % at 5.96 µM; activity-based probe fluorescence polarization; Glutathione S-transferase omega-1 (Homo sapiens), P78417;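 active = inhibition above the campaign mean inhibition plus 3 SD, cut at about 35% in these data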;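 note: 0% = GSTO1-1 with DMSO and 100% = wells lacking GSTO1-1 enzyme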
Target sequence (P78417 whole entry, looked up): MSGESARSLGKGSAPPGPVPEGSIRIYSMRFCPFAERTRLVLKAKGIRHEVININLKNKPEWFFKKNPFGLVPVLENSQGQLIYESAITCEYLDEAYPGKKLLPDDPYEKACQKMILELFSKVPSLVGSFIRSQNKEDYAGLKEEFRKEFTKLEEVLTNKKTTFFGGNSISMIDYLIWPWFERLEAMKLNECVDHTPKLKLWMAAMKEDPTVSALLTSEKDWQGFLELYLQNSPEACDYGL
TDP2 inh – human TDP2 enzyme inhibitors, primary screen, biochemical, epi absorbance, recombinant enzyme; Tyrosyl-DNA phosphodiesterase 2 (Homo sapiens), O95551; T5PNP hydrolysis, p-nitrophenol absorbance 415 nm; inhibition, % at 12.8 µM; actives 0.34% (n = 370,000); AID 720702, 2013;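 active = inhibition above the mean of all tested compounds plus 3 SD, set per campaign, cut at about 25% in these data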;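 note: 0% = DMSO with enzyme and 100% = buffer with substrate but no TDP2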
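Incubation: 2 h at 37 °C; Test system: recombinant human TDP2; Quantity: enzyme 120 nM; Read-out basis: percent inhibition; Medium: 50 mM Tris-HCl pH 7.5 with Mg2+, KCl, DTT, BSA; Repeats: single replicate; Compound: 12.8 µM single point, 1% DMSO; Signal: epi absorbance; Reagent: 5 mM T5PNP chromogenic substrate; Benchmarks: no-enzyme high, DMSO-plus-enzyme low.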
Apaf1 inhib – inhibitors of human Apaf-1 apoptosome, primary screen, biochemical, DEVD-Rh110 fluorescence, uHTS; Apoptotic protease-activating factor 1 (Homo sapiens), O14727; reconstituted apoptosome caspase-3 activity; inhibition, % at 20 µM; actives 0.71% (n = 330,000); AID 489030, 2010; active = inhibition of at least 40% at 20 µM;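 note: plate controls were DMSO wells for no effect and DEVD-CHO caspase inhibitor wells for full effect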
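Material: cell-free apoptosome with Apaf-1, procaspase-3 and caspase-9; Buffer or medium: Hepes pH 7.5 with detergent and BSA; Reagent: cytochrome c trigger plus (Z-DEVD)2-Rh110 caspase-3 substrate; Times: compound with Apaf-1, dATP, procaspase-3 30 min, then 50 min reaction, room temperature; Technique: Rh110 fluorescence intensity.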
* marks the source's active call; other numbers are inactive results; . = no result given. An excerpt weighted towards active compounds, which were near 2.1% of everything screened.

SMILES	PP1 inh	PP5 primary	GSTO1 inh	TDP2 inh	Apaf1 inhib
C#CCOCCOCCOCCNc1nc(N2CCOCC2)nc(N2CCN(C(=O)[C@H](Cc3cc4ccccc4[nH]3)n3cc([C@@H](N)C(C)CC)nn3)CC2)n1 (some centres undefined)	4	2	2	4	18
CC(=O)N(C)C1=C(N2CCOCC2)C(=O)c2ccccc2C1=O	1	6	59*	.	65*
CC1CCc2c(sc3nc(CN4CCN(S(=O)(=O)c5ccccc5[N+](=O)[O-])CC4)[nH]c(=O)c23)C1 (centres undefined)	16*	6	-28	9	18
CCCCc1ccc(NC(=O)CSCc2cc(=O)[nH][nH]2)cc1	16*	0	15	6	20
Cc1ccc(C(=O)ON=C2CCN(c3ccc([N+](=O)[O-])cc3)CC2)cc1	16*	3	0	-3	10
COc1cccc(NC(=O)C2CCN(S(=O)(=O)c3ccc4c(c3)CC(C)N4C(C)=O)CC2)c1 (centres undefined)	-2	3	4	4	2
CC(C)(C)c1ccc(C(=O)N2CCC2(C)C(=O)NCc2cccc3ccccc23)cc1 (centres undefined)	.	.	.	0	.
CCCSc1nnc(-c2ccco2)n1C	.	.	.	-8	.
COc1ccc2c(c1)[C@@H](NC(=O)c1ccncc1)[C@@H]1Cc3ccccc3[C@H]21	.	.	.	-5	.
CN(CC(=O)Nc1sc2c(c1C#N)CCCCC2)Cc1nc2ccccc2c(=O)[nH]1	15*	1	2	10	10
O=C(N/N=C/c1c(O)ccc2ccccc12)c1ccc[n+](CCO)c1	2	3	44*	-1	15
C=C1[C@H](C)CN(S(=O)C(C)(C)C)[C@H]1CCO (some centres undefined)	.	.	.	2	.
CCCc1cc(NC(=O)CCl)n(-c2ccccc2)n1	2	3	101*	8	-3
Cc1cc(C)nc(SCC(=O)c2ccc(F)cc2)n1	0	2	4	-6	1
CC1=NN(c2ccccc2C)C(=O)C1	.	.	.	51*	.
CC(C)c1onc(C(=O)NCCc2ccccc2)c1[N+](=O)[O-]	0	4	37*	0	-4
COC(=O)[C@]12C[C@H](CC(=O)NCCCN3CCCC3=O)C(=O)N(Cc3cccc4ccccc34)C1=C[C@H](COCc1ccccc1)O[C@@H]2C	.	.	.	-5	.
COc1ccccc1-c1ccc(SCC(=O)NC2CCCCC2)nn1	0	4	1	5	3
S=c1[nH]nc(-c2ccccn2)n1/N=C/c1ccc(Br)s1	17*	-1	5	4	3
CCCC[C@H](C(=O)N(C)c1cccc(OC)c1)[C@@H](O)c1ccc2ccccc2c1	.	.	.	-6	.
CC[C@@H](C)[C@@H]1CN([C@@H](CN2CCC[C@H]2CN2C(N)=NC[C@H]2CC(C)C)C(C)C)C(=N)N1CCCC1CCCC1	.	.	.	-3	39
C[C@@H]1O[C@@H](Oc2c(-c3ccc(O)c(O)c3)oc3cc(O)cc(O)c3c2=O)[C@H](O)[C@H](O)[C@H]1O	.	.	.	-8	-2
COc1ccc(/C=C/C(=O)Oc2ccc(C)c(C)c2)cc1OC	-1	2	-1	0	9
COc1cccc(CC(=O)N(Cc2ccccc2)c2ccccc2C(=O)Nc2cc(OC)ccc2OC)c1	.	.	.	-11	.
CCOC(=O)c1c(NC(=O)Cc2ccccc2)sc2c1CC(C)(C)NC2(C)C	0	1	2	-1	27
SMILES	PP1 inh	PP5 primary	GSTO1 inh	TDP2 inh	Apaf1 inhib
Oc1ccccc1N=N/C(=N/Nc1ccccc1O)c1ccccc1	0	0	17	-12	6
CC(C)n1nnnc1C1c2ccccc2C(=O)N1Cc1cccnc1 (centres undefined)	.	.	.	8	.
c1ccc(C[C@H]2CNCCN2CCCCC2CCCCC2)cc1	10	-2	-8	-7	49*
CCCC[C@H]1C2CC(OC(=O)Nc3ccc(C(F)(F)F)cc3)C(C2)[C@H]2CCCCN21 (some centres undefined)	.	.	.	2	.
NC(=S)N/N=C/c1cccc(O)c1O	0	0	84*	5	10
Cc1ccccc1-c1cc2nc(-c3ccc([N+](=O)[O-])cc3)cc(=O)n2[nH]1	16*	0	0	-6	15
O=c1[nH][nH]c(-c2ccccc2O)c1C(C[N+](=O)[O-])c1cccc(Cl)c1 (centres undefined)	0	1	36*	-4	7
Nc1c(Cl)cc(-c2csc(N3CCCC3c3nc4cc(Cl)c(N5CCCCC5)cc4n3CCCO)n2)cc1Cl (centres undefined)	17*	4	4	-11	16
Cc1ccc(OCCn2c(C)c(/C=N/n3cnnc3)c3ccccc32)cc1	1	1	13	-11	12
CC(C)Cc1nnc(NC(=O)CSc2nc(O)c(-c3ccccc3)c(=O)[nH]2)s1	-1	-2	71*	9	13
O=C1c2ccccc2-c2onc3ccc(N4CCCC4)c1c23	.	.	.	17	.
CC(C)N=c1cc2n(-c3ccc(Cl)cc3)c3ccccc3nc-2cc1Nc1ccc(Cl)cc1	4	5	7	-5	68*
CCOc1cc(/C=C2\C(=O)N(c3nc(-c4ccc(Br)cc4)cs3)N=C2c2ccccc2)ccc1O	12	1	-47	.	53*
S=c1[nH]nc(-c2ccccn2)n1/N=C/c1ccc(-c2ccccc2Cl)o1	15*	-2	-6	-3	-5
COc1cccc(-c2nnc(SCC(=O)OC(C)C)n2-c2ccc(Cl)cc2)c1	.	.	.	-2	.
CSc1ncnc2c1ncn2CCCN1CCN(Cc2cccc3ccccc23)CC1	.	.	.	2	.
COc1ccccc1Oc1coc2cc(OC(=O)N3CCOCC3)ccc2c1=O	4	3	3	11	10
COc1ccc(N(CC(=O)Nc2ccc(C)cn2)S(=O)(=O)c2c(C)nn(C)c2C)cc1	-3	1	8	-1	-4
CCOC(=O)c1ccccc1Nc1cn(C(C)=O)c2ccccc12	-2	2	-4	6	8
CCCCCC(=O)Nc1nc(C)c(-c2csc(Nc3cc(OC)ccc3OC)n2)s1	5	4	-7	0	-8
COc1ccc2c(c1)c(CC(=O)Nc1nnc(C3CC3)s1)c(C)n2C(=O)c1ccc(Cl)cc1	15*	2	9	8	-9
O=C(Cn1cnc2sc(-c3ccccc3)cc2c1=O)NCc1ccccc1	15*	5	2	-10	0
COc1ccc(C(CNC(=O)C2CC(=O)N(Cc3ccccc3)C2)N2CCOCC2)cc1 (centres undefined)	-6	-1	.	7	-13
O=C(O)c1cn(Cc2ccccc2)c2ccc(Cl)cc2c1=O	17*	1	6	3	-4
Cc1ccc(C(=O)CSc2nnc(COc3ccccc3)o2)cc1	0	1	37*	5	14
O=c1[nH]c2ccc(S(=O)(=O)N3CCN(Cc4ccccc4)CC3)cc2[nH]c1=O	-2	-1	35*	.	-20
